In assay [1] the test system is HL-60. Briefly: Cytotoxicity against human HL60 cells at 50 uM after 48 hrs by MTT assay. The class given is functional, cell-based. (In general: Tetrazolium assays rely on reduction of a dye to a coloured formazan, in cell work by metabolically active cells.)
The test system of assay [2] is MCF7. Briefly: Cytotoxicity against human MCF7 cells at 50 uM after 48 hrs by MTT assay. It is filed as functional, cell-based.
Assay [3] concerns HCT-116. Put plainly: Cytotoxicity against human HCT116 cells at 50 uM after 48 hrs by MTT assay. It is filed as functional, cell-based.
The next assay has as its system Plasmodium falciparum. Put plainly: Antiplasmodial activity against Plasmodium falciparum 3D7. It is filed as functional, organism-based.
For assay [4], the system named is HL-60. Briefly: Cytotoxicity against human HL60 cells after 48 hrs by MTT assay. It is filed as functional, cell-based. To be noted: HL-60, 48 h. The gist of the method:
(§1)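 Cells seeded in 96-well plates, HL-60 at 1 × 10^4 cells/well and HCT-116 and MCF-7 at 5 × 10^3 cells/well, then preincubated 24 h at 37 °C in humidified 5% CO2. Compounds were added at graded concentrations and incubated for 48 h at 37 °C. MTT (5 mg/mL) was added for 2 h, and formazan was dissolved in 10% SDS/0.01 N HCl. Absorbance was read at 550 and 700 nm. Triplicate wells were used, and IC50 was taken from percent living cells versus controls.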

The test system of assay [5] is MCF7. Put plainly: Cytotoxicity against human MCF7 cells after 48 hrs by MTT assay. It is filed as functional, cell-based. To be noted: MCF7, 48 h. In outline: as §1
The subject of assay [6] is HCT-116. Briefly: Cytotoxicity against human HCT116 cells after 48 hrs by MTT assay. The class given is functional, cell-based. Particulars: HCT-116, 48 h. The gist of the method:
as §1

These results are taken from ChEMBL document CHEMBL1151956, “Sucutiniranes C-F, cassane-type diterpenes from Bowdichia nitida” (J Nat Prod, 2009).

Each structure is given as a SMILES string. Activity calls are given as the source filed them. The rule behind the calls is not given here.

`CC(=O)O[C@H]1Cc2c(cc3occc3c2C)[C@@]2(C)CCCC(C)(C)[C@H]12`: the result in the assay on HL-60 [1], in the assay on MCF7 [2], with HCT-116 [3] and with Plasmodium falciparum was inactive.

As to `Cc1c2c(cc3occc13)[C@@]1(C)CCCC(C)(C)[C@@H]1C=C2`, the outcome in the assay with HL-60 [1], in the assay with MCF7 [2], with HCT-116 [3] and in the assay on Plasmodium falciparum was inactive.

In general, IC50 refers to the concentration that gives 50% inhibition. A low value points to inhibition by little substance. For `CC(=O)O[C@H]1C[C@H]2[C@@H](C)C3=CC(=O)O[C@@H]3C[C@@H]2[C@@]2(C)CCCC(C)(C)[C@H]12` [12-DEOXY-SUCUTINIRANE A], inhibition in the assay with HL-60 [4] was half-maximal at 32 µM (IC50).

In the assay on HL-60 [4], `CC(=O)O[C@H]1C[C@H]2[C@@H](C)C3=CC(=O)O[C@]3(O)C[C@@H]2[C@@]2(C)CCCC(C)(C)[C@H]12` [SUCUTINIRANE A] returned an IC50 of 14 µM.

With `CC(=O)O[C@H]1[C@H](O)[C@H]2[C@@H](C)c3ccoc3C[C@@H]2[C@@]2(C)CCCC(C)(C)[C@H]12` [Sucutinirane E], the IC50 stood at 12 µM in the assay with HL-60 [4], 35 µM with MCF7 [5] and 36 µM with HCT-116 [6]. The result with Plasmodium falciparum was inactive.

On to `CC(=O)O[C@H]1[C@H](O)[C@H]2C(C)(C)CCC[C@]2(C)[C@H]2Cc3occc3[C@H](C)[C@H]12` [Sucutinirane F], for which the IC50 with HL-60 [4] stood at 7.5 µM; with MCF7 [5], 18 µM; in the assay with HCT-116 [6], 30 µM. The outcome in the assay with Plasmodium falciparum was inactive.
